Measurements from publication PMC6463388 (Biochemical Journal, 2019).
Each block holds one molecule with its values, some of them ahead of it.

Key:
[1] = molecular target: T1, AtGCL (WT γ-glutamylcysteine ligase) (Arabidopsis thaliana, UniProt P46309); experiment: inhibition of GCL activity; type: biochemical; conditions: read-out: GSH
T1 sequence (P46309 74-522): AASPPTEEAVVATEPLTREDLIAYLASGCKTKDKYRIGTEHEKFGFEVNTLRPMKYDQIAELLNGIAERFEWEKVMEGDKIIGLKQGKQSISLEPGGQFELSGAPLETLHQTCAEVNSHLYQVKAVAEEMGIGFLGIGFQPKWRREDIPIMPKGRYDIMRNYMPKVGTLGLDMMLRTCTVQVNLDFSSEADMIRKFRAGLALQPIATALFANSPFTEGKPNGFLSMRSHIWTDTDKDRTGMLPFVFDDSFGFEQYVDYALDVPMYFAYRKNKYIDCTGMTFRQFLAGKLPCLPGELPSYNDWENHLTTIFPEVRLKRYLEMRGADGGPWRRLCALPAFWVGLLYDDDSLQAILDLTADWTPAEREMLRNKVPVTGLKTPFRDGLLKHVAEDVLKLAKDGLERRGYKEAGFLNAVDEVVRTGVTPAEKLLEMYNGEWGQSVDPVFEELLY
Procedure, shortened: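 Recombinant His-tagged AtGCL from E. coli Rosetta-gami DE3, purified by Ni²⁺ affinity, cleaved with TEV protease, then passed through a second Ni²⁺ step. Pyruvate kinase/lactate dehydrogenase-coupled assay at pH 7.0 (100 mM MOPSO, 150 mM NaCl, 20 mM MgCl₂). […] Reaction started with 50 µg enzyme; A340 monitored.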

[2] = substrate: N[C@@H](CCC(=O)O)C(=O)O; experiment: purified protein; type: biochemical, Arabidopsis thaliana; conditions: 20 mM cysteine, 20 mM ATP, 20 mM MgCl2, pH 7.0, oxidized homo-dimer
[3] = substrate: N[C@@H](CS)C(=O)O; experiment: purified protein; type: biochemical, Arabidopsis thaliana; conditions: 20 mM ATP, 80 mM glutamate, 20 mM MgCl2, pH 7.0, oxidized homo-dimer

- activity at 2000 µM [1]: 49 ± 4%
Molecule: N[C@@H](CCC(=O)N[C@@H](CS)C(=O)NCC(=O)O)C(=O)O [GSH]

B1: AtGCL (WT γ-glutamylcysteine ligase) (Arabidopsis thaliana) (protein)
chain: T1 sequence (P46309 74-522)
- Km [2]: 6.64 ± 1.02 mM
- Km [3]: 0.34 ± 0.12 mM
